In ChEMBL document CHEMBL2016550, “Synthesis and structure-activity relationships of 1,2,4-triazolo[1,5-a]pyrimidin-7(3H)-ones as novel series of potent β isoform selective phosphatidylinositol 3-kinase inhibitors” (Bioorg Med Chem Lett, 2012):

Assays:
[1] = target: Phosphatidylinositol 4,5-bisphosphate 3-kinase catalytic subunit alpha isoform (Homo sapiens, UniProt P42336); test: Inhibition of PI3Kalpha by continuous read time resolved fluorescence resonance energy transfer displacement assay
[2] = target: T1, Phosphatidylinositol 4,5-bisphosphate 3-kinase catalytic subunit beta isoform (Homo sapiens, UniProt P42338); test: Inhibition of PI3Kbeta by continuous read time resolved fluorescence resonance energy transfer displacement assay
[3] = target: Phosphatidylinositol 4,5-bisphosphate 3-kinase catalytic subunit gamma isoform (Homo sapiens, UniProt P48736); test: Inhibition of PI3Kgamma by continuous read time resolved fluorescence resonance energy transfer displacement assay
[4] = target: T2, Phosphatidylinositol 4,5-bisphosphate 3-kinase catalytic subunit delta isoform (Homo sapiens, UniProt O00329); test: Inhibition of PI3Kdelta by continuous read time resolved fluorescence resonance energy transfer displacement assay
T2 sequence (O00329 whole entry): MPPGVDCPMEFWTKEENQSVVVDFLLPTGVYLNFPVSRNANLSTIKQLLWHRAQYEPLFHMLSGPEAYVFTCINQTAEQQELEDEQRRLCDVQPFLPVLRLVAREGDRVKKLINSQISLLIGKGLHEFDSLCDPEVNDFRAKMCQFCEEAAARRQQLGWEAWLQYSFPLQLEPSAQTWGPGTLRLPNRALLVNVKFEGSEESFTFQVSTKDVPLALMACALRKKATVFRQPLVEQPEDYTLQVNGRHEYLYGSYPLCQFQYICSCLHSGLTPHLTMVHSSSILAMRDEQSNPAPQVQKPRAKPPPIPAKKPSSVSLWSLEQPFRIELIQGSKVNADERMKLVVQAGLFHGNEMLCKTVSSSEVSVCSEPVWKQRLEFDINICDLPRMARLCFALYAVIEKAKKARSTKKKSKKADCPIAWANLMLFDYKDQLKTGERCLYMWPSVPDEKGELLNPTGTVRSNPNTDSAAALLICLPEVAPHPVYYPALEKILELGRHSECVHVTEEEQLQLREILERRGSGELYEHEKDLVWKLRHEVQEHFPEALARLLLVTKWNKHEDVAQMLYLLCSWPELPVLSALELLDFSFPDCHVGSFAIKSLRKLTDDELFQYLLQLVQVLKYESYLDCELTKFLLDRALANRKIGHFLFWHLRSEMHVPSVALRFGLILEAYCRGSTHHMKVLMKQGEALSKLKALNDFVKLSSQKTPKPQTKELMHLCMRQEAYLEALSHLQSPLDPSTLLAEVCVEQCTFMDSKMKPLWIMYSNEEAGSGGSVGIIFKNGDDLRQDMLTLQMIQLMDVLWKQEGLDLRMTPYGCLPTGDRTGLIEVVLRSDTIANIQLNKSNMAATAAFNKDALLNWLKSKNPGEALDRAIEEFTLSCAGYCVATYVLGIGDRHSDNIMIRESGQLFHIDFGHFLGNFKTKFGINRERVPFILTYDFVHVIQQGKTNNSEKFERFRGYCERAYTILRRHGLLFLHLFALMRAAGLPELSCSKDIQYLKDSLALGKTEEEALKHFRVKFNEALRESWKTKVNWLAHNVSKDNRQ

[5] = Selectivity ratio of IC50 for PI3Kdelta to IC50 for PI3Kbeta
[6] = target: T1, Phosphatidylinositol 4,5-bisphosphate 3-kinase catalytic subunit beta isoform; test: Inhibition of PI3K beta-mediated AKT phosphorylation at serine 473 in PTEN deficient human MDA-MB-468 cells after 30 mins; type: cell-based
Method in brief: (§1)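 Breast cancer cells plated and held about 16–20 h, then exposed to compound for 30 min at 0.15% final DMSO. After a Tris wash, cells were lysed in buffer with protease and phosphatase inhibitors. Ser473-pAKT and total AKT were measured by MSD duplex immunoassay, normalised to total AKT (pAKT + AKT signal), and expressed as percent of DMSO control. IC50 from concentration-response fits; means of at least 2 experiments.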

[7] = system: MDA-MB-468; test: Cytotoxicity against PTEN deficient human MDA-MB-468 cells after 6 days by alamar blue assay; type: functional, cell-based
Method in brief: (§2)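 Cells were grown anchorage-independently: a 0.6% agar/medium + 10% FBS bottom layer, cells in 0.3% agar/medium + 10% FBS, and medium + 10% FBS on top. After 16–20 h they were dosed (0.15% final DMSO) for 6 days, with a baseline plate read at dosing. Alamar Blue was added for 6 h and read as fluorescence (ex 530/em 590 nm). Signal from 0.3% Brij 35 background wells was subtracted, values were expressed as % of DMSO control, and fitted with a 4-parameter logistic.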

[8] = target: Serine/threonine-protein kinase mTOR (Homo sapiens, UniProt P42345); test: Inhibition of mTOR
[9] = Inhibition of DNA-PK
[10] = target: T1, Phosphatidylinositol 4,5-bisphosphate 3-kinase catalytic subunit beta isoform; test: Inhibition of PI3K beta-mediated AKT phosphorylation at serine 473 in PTEN wild type human HCC1954 cells; type: cell-based; method in brief: as §1
[11] = system: HCC1954; test: Cytotoxicity against PTEN wild type human HCC1954 cells after 6 days by alamar blue assay; type: functional, cell-based; details: HCC1954, 144 h; method in brief: as §2
[12] = Clearance in rat at 0.25 mg/kg, iv; type: ADME, organism-based; parameters: dose 0.25 mg/kg, route intravenous; details: in vivo
Method in brief: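 Rats given a single IV dose at 0.25 mg/kg, formulated in 1% DMSO with 20% Encapsin in saline. Clearance was calculated after IV administration. Reported values are means of at least 2 experiments.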

[13] = Homo sapiens, MDA-MB-468, 144 h, read-out: EC50

T1 sequence (P42338 whole entry, canonical isoform): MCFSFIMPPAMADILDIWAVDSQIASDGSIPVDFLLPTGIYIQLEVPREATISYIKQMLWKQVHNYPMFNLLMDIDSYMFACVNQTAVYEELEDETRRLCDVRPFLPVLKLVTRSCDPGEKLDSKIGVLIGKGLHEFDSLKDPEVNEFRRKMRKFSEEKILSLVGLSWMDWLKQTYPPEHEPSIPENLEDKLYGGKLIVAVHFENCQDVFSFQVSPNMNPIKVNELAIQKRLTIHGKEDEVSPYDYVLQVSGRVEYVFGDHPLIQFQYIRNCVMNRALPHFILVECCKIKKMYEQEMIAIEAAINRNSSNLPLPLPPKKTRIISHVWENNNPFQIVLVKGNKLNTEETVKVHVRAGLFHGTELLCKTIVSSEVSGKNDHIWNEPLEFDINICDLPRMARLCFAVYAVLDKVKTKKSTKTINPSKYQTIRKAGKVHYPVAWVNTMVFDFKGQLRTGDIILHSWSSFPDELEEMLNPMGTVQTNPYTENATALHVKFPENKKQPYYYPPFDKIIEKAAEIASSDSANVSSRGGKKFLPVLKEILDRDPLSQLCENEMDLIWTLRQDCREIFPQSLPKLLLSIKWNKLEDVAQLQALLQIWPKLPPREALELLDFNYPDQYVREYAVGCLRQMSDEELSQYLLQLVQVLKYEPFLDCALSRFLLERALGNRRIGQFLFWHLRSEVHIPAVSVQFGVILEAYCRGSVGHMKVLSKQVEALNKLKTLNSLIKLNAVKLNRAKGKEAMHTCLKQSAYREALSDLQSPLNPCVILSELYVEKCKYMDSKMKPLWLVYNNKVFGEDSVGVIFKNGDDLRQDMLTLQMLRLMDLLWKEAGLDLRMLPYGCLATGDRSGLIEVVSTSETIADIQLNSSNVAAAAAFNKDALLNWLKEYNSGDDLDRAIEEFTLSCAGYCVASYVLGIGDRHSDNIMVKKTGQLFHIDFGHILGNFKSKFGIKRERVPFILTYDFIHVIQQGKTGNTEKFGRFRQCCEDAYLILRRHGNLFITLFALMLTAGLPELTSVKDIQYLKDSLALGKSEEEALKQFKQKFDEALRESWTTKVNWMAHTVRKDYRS
Chain of Phosphatidylinositol 4,5-bisphosphate 3-kinase catalytic subunit gamma isoform (P48736 whole entry, canonical isoform): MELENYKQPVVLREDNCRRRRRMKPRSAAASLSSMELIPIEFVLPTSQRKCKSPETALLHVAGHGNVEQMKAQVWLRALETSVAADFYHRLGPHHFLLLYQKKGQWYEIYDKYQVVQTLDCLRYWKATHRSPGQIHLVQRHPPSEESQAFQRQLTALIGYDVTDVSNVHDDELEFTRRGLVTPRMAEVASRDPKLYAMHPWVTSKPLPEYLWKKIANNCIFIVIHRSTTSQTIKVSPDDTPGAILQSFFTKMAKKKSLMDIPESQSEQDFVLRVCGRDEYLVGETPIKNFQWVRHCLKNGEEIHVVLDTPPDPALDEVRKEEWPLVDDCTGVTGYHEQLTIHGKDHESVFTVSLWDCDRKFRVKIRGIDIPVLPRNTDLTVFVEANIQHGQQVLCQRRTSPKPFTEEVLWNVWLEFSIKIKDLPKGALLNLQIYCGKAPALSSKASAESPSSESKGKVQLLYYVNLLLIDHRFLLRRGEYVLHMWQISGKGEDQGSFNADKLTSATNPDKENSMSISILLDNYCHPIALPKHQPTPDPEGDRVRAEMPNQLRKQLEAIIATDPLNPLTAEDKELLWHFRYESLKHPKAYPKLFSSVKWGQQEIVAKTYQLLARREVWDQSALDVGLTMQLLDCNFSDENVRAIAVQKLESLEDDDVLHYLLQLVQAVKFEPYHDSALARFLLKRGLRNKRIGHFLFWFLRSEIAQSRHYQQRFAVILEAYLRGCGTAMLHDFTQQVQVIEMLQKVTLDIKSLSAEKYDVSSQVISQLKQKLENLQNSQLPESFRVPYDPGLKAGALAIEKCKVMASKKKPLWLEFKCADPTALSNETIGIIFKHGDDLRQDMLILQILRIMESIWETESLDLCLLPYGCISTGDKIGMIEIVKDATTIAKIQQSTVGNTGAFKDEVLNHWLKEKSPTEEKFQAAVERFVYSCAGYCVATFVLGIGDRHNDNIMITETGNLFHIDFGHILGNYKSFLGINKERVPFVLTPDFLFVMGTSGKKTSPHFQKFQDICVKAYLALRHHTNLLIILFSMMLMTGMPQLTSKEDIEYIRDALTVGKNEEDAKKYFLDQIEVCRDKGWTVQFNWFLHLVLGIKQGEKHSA
Chain of Phosphatidylinositol 4,5-bisphosphate 3-kinase catalytic subunit alpha isoform (P42336 whole entry, canonical isoform): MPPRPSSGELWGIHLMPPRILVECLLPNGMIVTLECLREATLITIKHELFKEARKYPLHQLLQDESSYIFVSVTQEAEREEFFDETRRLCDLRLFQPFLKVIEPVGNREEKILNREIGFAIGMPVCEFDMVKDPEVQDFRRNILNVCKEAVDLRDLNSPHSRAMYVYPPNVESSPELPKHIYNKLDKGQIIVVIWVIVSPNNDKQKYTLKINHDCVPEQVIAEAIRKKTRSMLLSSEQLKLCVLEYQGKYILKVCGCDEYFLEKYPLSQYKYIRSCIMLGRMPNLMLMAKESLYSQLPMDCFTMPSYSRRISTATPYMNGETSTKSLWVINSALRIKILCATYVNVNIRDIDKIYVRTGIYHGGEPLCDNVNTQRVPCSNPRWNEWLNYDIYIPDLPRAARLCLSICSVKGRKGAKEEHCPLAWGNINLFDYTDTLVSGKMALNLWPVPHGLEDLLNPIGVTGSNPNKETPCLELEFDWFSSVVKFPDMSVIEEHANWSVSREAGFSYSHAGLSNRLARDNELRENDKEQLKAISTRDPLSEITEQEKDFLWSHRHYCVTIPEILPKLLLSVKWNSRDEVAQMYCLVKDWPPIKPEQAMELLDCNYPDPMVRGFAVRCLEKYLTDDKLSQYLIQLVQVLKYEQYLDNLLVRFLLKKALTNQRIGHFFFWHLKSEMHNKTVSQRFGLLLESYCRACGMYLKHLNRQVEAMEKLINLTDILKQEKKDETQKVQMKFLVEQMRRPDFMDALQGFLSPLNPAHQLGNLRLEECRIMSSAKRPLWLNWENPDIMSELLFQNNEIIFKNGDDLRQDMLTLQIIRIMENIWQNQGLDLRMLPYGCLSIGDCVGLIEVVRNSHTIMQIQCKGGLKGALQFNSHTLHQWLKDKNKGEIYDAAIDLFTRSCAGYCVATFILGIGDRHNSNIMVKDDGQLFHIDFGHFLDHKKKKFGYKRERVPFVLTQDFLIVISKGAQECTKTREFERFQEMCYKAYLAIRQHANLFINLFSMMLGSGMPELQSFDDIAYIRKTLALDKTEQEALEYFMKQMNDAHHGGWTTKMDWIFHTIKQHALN

Row | SMILES | IC50 [1] | IC50 [2] | IC50 [3] | IC50 [4] | Ratio IC50 [5] | IC50 [6] | EC50 [7, 13] | EC50 ([7]; mda-mb-468, read-out: EC50) | IC50 [8] | IC50 [9] | IC50 [10] | EC50 [11] | clearance [12] | EC50 ([7]; mda-mb-468)
1 | CSc1nn2c(=O)cc(N3CCOCC3)nc2n1Cc1cccc(Cl)c1Cl | 1600 nM | 1.6 nM | 500 nM | 31 nM | 19 | 13 nM | 240 nM |  |  |  |  |  |  | 
2 | Cc1nn2c(=O)cc(N3CCOC(C)C3)nc2n1Cc1cccc(Cl)c1Cl (racemic) | 320 nM | 2 nM | 250 nM | 25 nM |  |  |  |  |  |  |  |  |  | 
3 | Cc1c(Cn2c(C)nn3c(=O)cc(N4CCOC(C)C4)nc23)cccc1C(F)(F)F (single isomer, unassigned; enantiomer 2) [listing 1 of 2 here] | 320 nM | 0.3 nM | 60 nM | 4 nM |  | 0.5 nM |  | 13 nM | 6300 nM | 160 nM | 2500 nM | 2200 nM |  | 
4 | CSc1nn2c(=O)cc(N3CCOC(C)C3)nc2n1Cc1cccc(C(F)(F)F)c1C (stereo not drawn) | 1300 nM | 1 nM | 200 nM | 25 nM | 6 |  |  |  |  |  |  |  |  | 
5 | CSc1nn2c(=O)cc(-c3ccncc3)nc2n1Cc1cccc(Cl)c1Cl | 400 nM | 13 nM | 2000 nM | 79 nM | 6 |  |  |  |  |  |  |  |  | 
6 | Cc1nn2c(=O)cc(N3CCOC(C)C3)nc2n1Cc1cccc(Cl)c1Cl (stereo in doubt; 6) [listing 1 of 2 here] | 2500 nM | 25 nM | 7900 nM | 500 nM |  |  |  |  |  |  |  |  |  | 
7 | Cc1c(Cn2c(C)cn3c(=O)cc(N4CCOCC4)nc23)cccc1C(F)(F)F |  | 1.3 nM |  | 7.9 nM |  |  |  |  | 32000 nM | 800 nM | > 29000 nM | 9700 nM |  | 
8 | Cc1c(Cn2c(C)nn3c(=O)nc(N4CCOCC4)cc23)cccc1C(F)(F)F |  | 2 nM |  |  |  | 92 nM | 210 nM |  |  |  |  |  | 83 mL/min/kg | 
9 | O=c1cc(N2CCOCC2)nc2n(Cc3cccc(Cl)c3Cl)c(C3CC3)nn12 | 2500 nM | 2.5 nM | 2500 nM | 130 nM | 52 | 20 nM | 260 nM |  |  |  |  |  |  | 
10 | Cc1nn2c(=O)cc(N3CCOC(C)C3)nc2n1Cc1cccc(Cl)c1Cl (stereo in doubt; 6) [listing 2 of 2 here] |  |  |  |  | 20 |  |  |  |  |  |  |  |  | 
11 | Cc1c(Cn2c(C)nn3c(=O)cc(N4CCOC(C)C4)nc23)cccc1C(F)(F)F (single isomer, unassigned; enantiomer 1) [listing 1 of 2 here] | 1600 nM | 3.1 nM | 790 nM | 63 nM |  | 7.9 nM |  | 310 nM |  |  |  |  |  | 
12 | Cc1c(Cn2c(C)nn3c(=O)cc(N4CCOC(C)C4)nc23)cccc1C(F)(F)F (single isomer, unassigned; enantiomer 2) [listing 2 of 2 here] |  |  |  |  | > 10 |  |  |  |  |  |  |  |  | 
13 | CSc1nn2c(=O)cc(N3CCOCC3)nc2n1Cc1cccc(C(F)(F)F)c1C | 320 nM | 0.4 nM | 1300 nM | 25 nM | 6 | 5.1 nM |  |  |  |  |  |  |  | Not Active
14 | Cc1c(Cn2c(C)nn3c(=O)cc(N4CCOC(C)C4)nc23)cccc1C(F)(F)F (racemic) [listing 1 of 2 here] | 400 nM | 1.3 nM | 160 nM | 10 nM |  | 2.7 nM |  | 55 nM |  |  |  |  |  | 
15 | Cc1nn2c(=O)cc(N3CCOCC3)nc2n1Cc1cccc(Cl)c1Cl | 630 nM | 1.3 nM | 500 nM | 50 nM | 6 | 34 nM | 170 nM |  |  |  |  |  |  | 
16 | Cc1c(Cn2c(C)nn3c(=O)cc(N4CCOCC4)nc23)cccc1C(F)(F)F | 630 nM | 0.6 nM | 790 nM | 20 nM | 6 | 1.5 nM | 110 nM |  |  |  |  |  | 130 mL/min/kg | 
17 | Cc1c(Cn2c(C)nn3c(=O)cc(N4CCOC(C)C4)nc23)cccc1C(F)(F)F (single isomer, unassigned; enantiomer 1) [listing 2 of 2 here] |  |  |  |  | 6 |  |  |  |  |  |  |  |  | 
18 | Cc1nn2c(=O)cc(N3CCOC(C)C3)nc2n1Cc1cccc(Cl)c1Cl (single isomer, unassigned; enantiomer 2) | 1000 nM | 1.3 nM | 500 nM | 40 nM |  | 3.4 nM | 110 nM |  |  |  |  |  |  | 
19 | Cc1c(Cn2c(C)nn3c(=O)cc(N4CCOC(C)C4)nc23)cccc1C(F)(F)F (racemic) [listing 2 of 2 here] |  |  |  |  | 6 |  |  |  |  |  |  |  |  | 
20 | Cc1c(Cn2c(C3CC3)nn3c(=O)cc(N4CCOCC4)nc23)cccc1C(F)(F)F | 2500 nM | 1.3 nM | 1600 nM | 40 nM | 6 | 4.1 nM | 40 nM |  |  |  |  |  |  | 
